# Test results published in ChEMBL document CHEMBL3621107, “Ring fusion strategy for synthesis and lead optimization of sulfur-substituted anthra[1,2-c][1,2,5]thiadiazole-6,11-dione derivatives as promising scaffold of antitumor agents” (Eur J Med Chem, 2015).
# Key:
# Format in all cases: functional
# HCC 2998 = assay: Cytotoxicity against human HCC2998 cells after 48 hrs by SRB assay; conditions: HCC 2998, 48 h
# In short: (§1)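 NCI-60 human tumour cell panel screen, second stage, run by the NCI Developmental Therapeutics Program. Compounds were tested at five concentrations (0.01, 0.1, 1, 10 and 100 μM). Percentage growth was plotted against log10 concentration for each cell line. GI50, TGI and LC50 were taken from these dose-response curves.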
# SF-295 = assay: Cytotoxicity against human SF295 cells after 48 hrs by SRB assay; conditions: SF-295, 48 h
# In short: (§2)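 Second-stage NCI-60 panel run by the NCI Developmental Therapeutics Program, covering nine tumour subpanels. Five concentrations were tested: 0.01, 0.1, 1, 10 and 100 μM. Percentage growth at each level was plotted against log10 drug concentration. GI50, TGI and LC50 were read from these dose-response curves. Subpanel MID values were divided into the full-panel MID to give selectivity ratios.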
# [1] = Cytotoxicity against human non-small cell lung cancer cells assessed as growth inhibition after 48 hrs by SRB assay; conditions: Cancer cell lines
# In short: (§3)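 Values come from the NCI-60 five-dose panel (0.01–100 µM). The subpanel MID is the mean GI50 over the lines of that tumour subpanel. The selectivity ratio is the full-panel MID divided by the subpanel MID; 3–6 is rated moderate and >6 high.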
# SNB-19 = assay: Cytotoxicity against human SNB19 cells after 48 hrs by SRB assay; conditions: SNB-19, 48 h; in short: as §2
# SK-OV-3 = assay: Cytotoxicity against human SKOV3 cells after 48 hrs by SRB assay; conditions: SK-OV-3, 48 h; in short: as §2
# MDA-MB-435 = assay: Cytotoxicity against human MDA-MB-435 cells after 48 hrs by SRB assay; conditions: MDA-MB-435, 48 h; in short: as §2
# [2] = Cytotoxicity against human melanoma cells assessed as growth inhibition after 48 hrs by SRB assay; conditions: Melanoma cell; in short: as §3
# UACC-62 = assay: Cytotoxicity against human UACC62 cells after 48 hrs by SRB assay; conditions: UACC-62, 48 h
# In short: (§4)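 NCI-60 five-dose study run by NCI DTP at 0.01, 0.1, 1, 10 and 100 µM. Percentage growth at each level was plotted against log10 concentration for each line, and GI50, TGI and LC50 were read from the dose-response curves.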
# [3] = Cytotoxicity against human colon cancer cells assessed as growth inhibition after 48 hrs by SRB assay; conditions: Cancer cell lines; in short: as §3
# HL-60(TB) = assay: Cytotoxicity against human HL-60(TB) cells after 48 hrs by SRB assay; conditions: HL-60, 48 h
# In short: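 NCI Developmental Therapeutics Program 60-cell-line screen, second stage: cells exposed to five concentrations (0.01, 0.1, 1, 10 and 100 μM). Growth is plotted against log10 concentration for each line, and GI50, TGI and LC50 are read from the dose-response curves.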
# NCI-H226 = assay: Cytotoxicity against human NCI-H226 cells after 48 hrs by SRB assay; conditions: NCI-H226, 48 h; in short: as §2
# ACHN = assay: Cytotoxicity against human ACHN cells after 48 hrs by SRB assay; in short: as §1
# K562 = assay: Cytotoxicity against human K562 cells after 48 hrs by SRB assay; conditions: K562, 48 h; in short: as §1
# HCT-116 = assay: Cytotoxicity against human HCT116 cells after 48 hrs by SRB assay; conditions: HCT-116, 48 h; for CC50: read-out: LC50 (the source's name); in short: as §1
# [4] = Cytotoxicity against human EKVX cells after 48 hrs by SRB assay; in short: as §1
# HCT-15 = assay: Cytotoxicity against human HCT15 cells after 48 hrs by SRB assay; conditions: HCT-15, 48 h; in short: as §1
# SK-MEL-28 = assay: Cytotoxicity against human SK-MEL-28 cells after 48 hrs by SRB assay; conditions: SK-MEL-28, 48 h; for CC50: read-out: LC50 (the source's name); in short: as §2
# [5] = Cytotoxicity against human leukemia cells assessed as growth inhibition after 48 hrs by SRB assay; conditions: Leukemia cell; in short: as §3
# [6] = Cytotoxicity against human CNS cancer cells assessed as growth inhibition after 48 hrs by SRB assay; conditions: Cancer cell lines
# In short: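 NCI-60 five-dose data (0.01–100 μM) were grouped by tumour subpanel. A subpanel mean (MID) of GI50 was computed for the CNS cancer lines. A selectivity ratio was obtained as full-panel MID divided by subpanel MID: 3–6 counts as moderate, >6 as high.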
# NCI-H522 = assay: Cytotoxicity against human NCI-H522 cells after 48 hrs by SRB assay; conditions: NCI-H522, 48 h; in short: as §2
# HOP-62 = assay: Cytotoxicity against human HOP62 cells after 48 hrs by SRB assay; conditions: HOP-62, 48 h; in short: as §1
# [7] = Cytotoxicity against human ovarian cancer cells assessed as growth inhibition after 48 hrs by SRB assay; conditions: Cancer cell lines; in short: as §3
# Malme-3M = assay: Cytotoxicity against human MALME-3M cells after 48 hrs by SRB assay; in short: as §1
# UO-31 = assay: Cytotoxicity against human UO31 cells after 48 hrs by SRB assay; conditions: UO-31, 48 h; in short: as §4
# COLO 205 = assay: Cytotoxicity against human COLO205 cells after 48 hrs by SRB assay; conditions: COLO 205, 48 h; in short: as §1
# NCI-H23 = assay: Cytotoxicity against human NCI-H23 cells after 48 hrs by SRB assay; conditions: NCI-H23, 48 h; in short: as §2
# SK-MEL-5 = assay: Cytotoxicity against human SK-MEL-5 cells after 48 hrs by SRB assay; conditions: SK-MEL-5, 48 h; in short: as §2
# IGROV-1 = assay: Cytotoxicity against human IGROV1 cells after 48 hrs by SRB assay; conditions: IGROV-1, 48 h; in short: as §1
compound,measurement,setting,value
O=C1c2ccccc2C(=O)c2c1cc(Sc1ccccc1Br)c1nsnc21,GI50,HCC 2998,> 50 µM
same,LC50,HCC 2998,> 50 µM
same,TGI,HCC 2998,> 50 µM
same,GI50,SF-295,40.6 µM
same,LC50,SF-295,> 50 µM
same,TGI,SF-295,> 50 µM
same,GI50,[1],19.3 µM
same,GI50,SNB-19,32.2 µM
same,LC50,SNB-19,> 50 µM
same,TGI,SNB-19,> 50 µM
same,GI50,SK-OV-3,21 µM
same,LC50,SK-OV-3,> 50 µM
same,TGI,SK-OV-3,> 50 µM
same,GI50,MDA-MB-435,9.23 µM
same,LC50,MDA-MB-435,32.7 µM
same,TGI,MDA-MB-435,17.4 µM
same,GI50,[2],12.9 µM
same,GI50,UACC-62,12 µM
same,LC50,UACC-62,> 50 µM
same,TGI,UACC-62,40.8 µM
same,GI50,[3],21.4 µM
same,GI50,HL-60(TB),17.8 µM
same,LC50,HL-60(TB),> 50 µM
same,TGI,HL-60(TB),> 50 µM
same,GI50,NCI-H226,19.4 µM
same,LC50 (concentration killing 50% of starting cells),NCI-H226,> 50 µM
same,TGI,NCI-H226,> 50 µM
same,GI50,ACHN,12.8 µM
same,LC50,ACHN,> 50 µM
same,TGI,ACHN,32.5 µM
same,GI50,K562,18.5 µM
same,LC50,K562,> 50 µM
same,TGI,K562,> 50 µM
same,GI50,HCT-116,7.87 µM
same,TGI,HCT-116,19.9 µM
same,CC50,HCT-116,> 50 µM
same,GI50,[4],> 50 µM
same,LC50,[4],> 50 µM
same,TGI,[4],> 50 µM
same,GI50,HCT-15,12.3 µM
same,LC50,HCT-15,> 50 µM
same,TGI,HCT-15,> 50 µM
same,GI50,SK-MEL-28,20.9 µM
same,TGI,SK-MEL-28,> 50 µM
same,CC50,SK-MEL-28,> 50 µM
same,GI50,[5],12.8 µM
same,GI50,[6],21.8 µM
same,GI50,NCI-H522,14.9 µM
same,LC50 (concentration giving 50% net cell kill),NCI-H522,> 50 µM
same,TGI,NCI-H522,> 50 µM
same,GI50,HOP-62,13.3 µM
same,LC50,HOP-62,> 50 µM
same,TGI,HOP-62,30.4 µM
same,GI50,[7],11.2 µM
same,GI50,Malme-3M,16.8 µM
same,LC50,Malme-3M,> 50 µM
same,TGI,Malme-3M,40.2 µM
same,GI50,UO-31,14.9 µM
same,LC50,UO-31,> 50 µM
same,TGI,UO-31,> 50 µM
same,GI50,COLO 205,> 50 µM
same,LC50,COLO 205,> 50 µM
same,TGI,COLO 205,> 50 µM
same,GI50,NCI-H23,13.5 µM
same,LC50,NCI-H23,> 50 µM
same,TGI,NCI-H23,> 50 µM
same,GI50,SK-MEL-5,5.08 µM
same,LC50,SK-MEL-5,24.3 µM
same,TGI,SK-MEL-5,11.1 µM
same,GI50,IGROV-1,19.1 µM
same,LC50,IGROV-1,> 50 µM
O=C1c2ccccc2C(=O)c2c1cc(Sc1ccc(F)cc1F)c1nsnc21,GI50,HCC 2998,11.3 µM
same,LC50,HCC 2998,56.4 µM
same,TGI,HCC 2998,25.3 µM
same,GI50,SF-295,9 µM
same,LC50,SF-295,> 100 µM
same,TGI,SF-295,44.2 µM
same,GI50,[1],19 µM
same,GI50,SNB-19,13.9 µM
same,LC50,SNB-19,68.6 µM
same,TGI,SNB-19,30.9 µM
same,GI50,SK-OV-3,2.34 µM
same,LC50,SK-OV-3,13 µM
same,TGI,SK-OV-3,5.08 µM
same,GI50,MDA-MB-435,1.94 µM
same,LC50,MDA-MB-435,7.07 µM
same,TGI,MDA-MB-435,3.7 µM
same,GI50,[2],2.12 µM
same,GI50,UACC-62,1.73 µM
same,LC50,UACC-62,12.9 µM
same,TGI,UACC-62,4.37 µM
same,GI50,[3],7.43 µM
same,GI50,HL-60(TB),2.68 µM
same,LC50,HL-60(TB),> 100 µM
same,TGI,HL-60(TB),7.7 µM
same,GI50,NCI-H226,3.09 µM
same,LC50 (concentration killing 50% of starting cells),NCI-H226,59.1 µM
same,TGI,NCI-H226,11.1 µM
same,GI50,ACHN,1.85 µM
same,LC50,ACHN,7.14 µM
same,TGI,ACHN,3.63 µM
same,GI50,K562,3.32 µM
same,LC50,K562,68.4 µM
same,TGI,K562,11.8 µM
same,GI50,HCT-116,1.55 µM
same,TGI,HCT-116,3.22 µM
same,CC50,HCT-116,6.69 µM
same,GI50,[4],20.8 µM
same,LC50,[4],> 100 µM
same,TGI,[4],66.5 µM
same,GI50,HCT-15,2.84 µM
same,LC50,HCT-15,50 µM
same,TGI,HCT-15,12.9 µM
same,GI50,SK-MEL-28,1.87 µM
same,TGI,SK-MEL-28,3.81 µM
same,CC50,SK-MEL-28,7.75 µM
same,GI50,[5],2.16 µM
same,GI50,[6],5.69 µM
same,GI50,NCI-H522,3.76 µM
same,LC50 (concentration giving 50% net cell kill),NCI-H522,37.1 µM
same,TGI,NCI-H522,12.4 µM
same,GI50,HOP-62,1.82 µM
same,LC50,HOP-62,6.01 µM
same,TGI,HOP-62,3.3 µM
same,GI50,[7],2.7 µM
same,GI50,Malme-3M,3.26 µM
same,LC50,Malme-3M,41.7 µM
same,TGI,Malme-3M,8.65 µM
same,GI50,UO-31,3.03 µM
same,LC50,UO-31,42.6 µM
same,TGI,UO-31,15 µM
same,GI50,COLO 205,13.7 µM
same,LC50,COLO 205,56.2 µM
same,TGI,COLO 205,27.7 µM
same,GI50,NCI-H23,1.88 µM
same,LC50,NCI-H23,43.1 µM
same,TGI,NCI-H23,6.99 µM
same,GI50,SK-MEL-5,1.41 µM
same,LC50,SK-MEL-5,5.72 µM
same,TGI,SK-MEL-5,2.84 µM
same,GI50,IGROV-1,2.93 µM
same,LC50,IGROV-1,46.6 µM
same,TGI,IGROV-1,10.2 µM
